Drawing on PubChem BioAssay AID1515 (The Scripps Research Institute Molecular Screening Center, 2009), this text covers inhibition for 93 compounds.

Hit rate of the full screen: of about 220,000 compounds, about 440 (0.2%) were called active. The sample holds actives, similar compounds and a random draw of the others, so the mix is not that of the screen. Unmarked numbers belong to inactive results.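 How the source made its calls: active means inhibition above the campaign mean of all tested compounds plus 3 SD (cut at about 14% in these data); inactive means the rest.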

The test deals with Serine hydrolase RBBP9 (Homo sapiens) (UniProt O75884). The test can be described thus: blockers of RBBP9 serine hydrolase labeling – biochemical, fluorescence polarization, FP-Rh probe, HTS, primary screen (AID 1515).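 Further: plate controls were DMSO wells with RBBP9 for no effect and wells lacking RBBP9 protein for full effect.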 As to conditions: recombinant RBBP9, FP-Rh probe fluorescence polarization; at 7.94 µM; active compounds read high. The procedure, abridged: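 Assay system: recombinant human RBBP9; Reagent: Serine-hydrolase probe FP-Rh, 375 nM pre-mixing; Doses: 7.94 µM single dose, 0.794% DMSO; Incubation: 30 min then 45 min, 25 °C; Detection: fluorescence polarization (mP), excitation 525 nm, emission 598 nm; Evaluation: percent inhibition from mP, scaled between DMSO and no-protein wells.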
Chain of Serine hydrolase RBBP9 (Homo sapiens) (O75884 whole entry, looked up): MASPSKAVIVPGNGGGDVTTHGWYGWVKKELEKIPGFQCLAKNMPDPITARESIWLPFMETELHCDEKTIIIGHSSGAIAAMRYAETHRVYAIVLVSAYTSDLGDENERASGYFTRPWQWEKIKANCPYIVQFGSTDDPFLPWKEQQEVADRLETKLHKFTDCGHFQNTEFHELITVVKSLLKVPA
As a reminder, the inhibition is the drop in the measured response relative to a control, in per cent. With `Cc1ccc(CS(=O)(=O)CCC(=O)NC2CC2)cc1`, the inhibition is -3.2%.
Turning to `Cc1ccnc(-n2sc3ccccc3c2=O)n1`, the inhibition was 43.2% (active).
On to `CCC(=O)Nc1c(C)n[nH]c1C`, for which the inhibition is -4.5%.
Turning to `Cc1ccc(C)c(Cn2cnc3c(oc4ccccc43)c2=O)c1`, the inhibition was -1.77%.
The figure for `COc1cc(/C=N/NC(=O)Nc2ccccc2)ccc1OCCOc1ccccc1C` is 65.1% (active); for `Cc1ccccc1C(=O)Nc1ccc(N2CCCCCC2)cc1` it is -6.04%; for `CCCC(NC(=O)c1ccco1)c1nc2ccccc2[nH]1` (stereo not drawn) it is 0.23%.
In the case of `O=C(Cc1cccs1)N/N=C/c1ccc(OCc2ccccc2)cc1`, the inhibition is -9.96%.
The figure for `CN1CCN(C(c2cc3cc4c(cc3[nH]c2=O)OCCO4)c2nnnn2C2CCCC2)CC1` (stereo not drawn) is -9.4%; for `COc1ccc(N2C(=O)C3CCCN3C2c2cccs2)cc1` (stereo not drawn) it is -3.07%; for `O=C(NCc1ccccn1)c1ccc2nc(-c3ccco3)c(-c3ccco3)nc2c1` it is -0.69%.
Regarding `COc1ccc(/C=N/NC(=O)c2ccccc2)cc1OS(=O)(=O)c1ccccc1`, the inhibition was -7.38%.
Turning to `COc1ccc(OC)c(NC(=S)N2CCc3ccccc3C2)c1`, the inhibition is 1.81%.
Consider `O=c1c2ccccc2nc2n1C(CSCc1cccc(C(F)(F)F)c1)CS2` (stereo not drawn), for which the inhibition was -8.83%.
`COc1cc(/C=C2/C(=O)ON=C2C)ccc1OCc1cccc(F)c1`: the inhibition was -10.5%.
Regarding `O=C(c1c(Cl)cccc1Cl)N1CCN(c2cccc3[nH]ccc23)CC1`, the inhibition is -7.2%.
With `Cc1cc([N+](=O)[O-])nn1Cc1ccc(F)cc1` the figure was 16.8% (active); with `COc1ccc(-n2nnnc2SCC(=O)NCc2cccs2)cc1`, -4.68%; with `CCC(CC)c1nnc(NC(=O)/C=C/c2ccco2)s1`, -5.03%.
As to `Cc1cc([N+](=O)[O-])nn1CC(=O)Nc1ccc(Cc2ccncc2)cc1`, the inhibition was -7.35%.
As for `O=S(=O)(NC1CC1)c1ccc2c3c(cccc13)CC2`, the inhibition was -3.01%.
Regarding `COc1ccc(C2NC(=S)NC3=C2CCc2ccccc23)cc1OC` (stereo not drawn), the inhibition was -1.09%.
With `C/C(=N/Nc1nc(-c2ccccc2)c(CC(=O)O)s1)c1ccccc1`, the inhibition was 17% (active).
The figure for `C=CCN(CC=C)CCOc1ccccc1[N+](=O)[O-]` is -6.95%; for `CC1=C(C(=O)Nc2cc(C)ccn2)C(c2cnn(C)c2)C2=C(CC(c3ccccc3)CC2=O)N1` (stereo not drawn) it is -4.73%; for `O=c1[nH]n(-c2ccc([N+](=O)[O-])cc2)c(=O)c2ccccc12` it is 15.9% (active).
With `COc1cccc(N(Cc2nnc3n2CCCCC3)C(=O)Nc2ccccc2F)c1` the figure was -3.77%; with `O=C(NCc1ccccc1Cl)NC(=O)c1csc([N+](=O)[O-])c1`, 2.74%.
Regarding `COC(=O)c1ccccc1NC(=O)Cc1ccccc1OC`, the inhibition is 6.78%.
In the case of `CSc1sc(C(=O)NNC(=O)c2ccc(Cl)cc2)c2c1C=CCC2`, the inhibition is -0.01%.
With `COC(=O)C1=C(C)N(C)C(=O)NC1c1ccc([N+](=O)[O-])o1` (stereo not drawn) the figure was 4.8%; with `CSc1ccc(S(=O)(=O)NC2CCCCC2)cc1`, 0.08%; with `Cc1c(CCO)sc[n+]1CC(=O)OC12CC3CC(CC(C3)C1)C2`, 6.14%.
Turning to `CC1(C)CC2CC(C)(CN2c2ncnc3ccc(Br)cc23)C1` (stereo not drawn), the inhibition was -2.76%.
Take `O=C(NCc1cccs1)C(=O)NCC1OCCCN1S(=O)(=O)c1ccc(F)cc1` (stereo not drawn): the inhibition was -5.51%.
Consider `CC(=O)NC1C(Oc2ccc(C=O)cc2)OC(COC(C)=O)C(OC(C)=O)C1OC(C)=O` (stereo not drawn), for which the inhibition was -10.2%.
For `O=c1nc(N/N=C/c2ccco2)cn[nH]1`, the inhibition was -3.99%.
With `CN1CCN(CC(=O)Nc2cccc([N+](=O)[O-])c2)CC1`, the inhibition was 7.61%.
For the compound `Cc1ccccc1NS(=O)(=O)CCCCC(Cl)(Cl)Cl`, the inhibition is 2.33%.
With `CC(C)c1ccc2c(c1)c(SC(C)(C)C)c(CC(C)(C)C(=O)O)n2Cc1ccc(Cl)cc1`, the inhibition is 5.23%.
With `COc1cc2c(cc1OC)CC1(CCCCC1)N=C2`, the inhibition is -7.64%.
As to `O=C(NCC1CCCO1)C1CCN(C2CCN(C(=O)C3CCCCC3)CC2)CC1` (stereo not drawn), the inhibition was -1.77%.
In the case of `Brc1cc(/C=N/n2cnnc2)oc1Br`, the inhibition was -14.7%.
For the compound `Cc1cccc(C)c1Nc1c(-c2ccccc2O)nc2ncccn12`, the inhibition was 4.64%.
Take `COc1ccc2c(c1)C(C)=CC(C)(C)N2C(=O)CNCc1ccc2c(c1)OCO2`: the inhibition is 0.21%.
With `O=C(CCCC(=O)N(CC(=O)NC1CCCC1)Cc1ccccc1Cl)Nc1ccccn1`, the inhibition is 16.9% (active).
As to `CC1CCC(NS(=O)(=O)c2ccc3c(c2)n(C)c(=O)c(=O)n3C)CC1` (stereo not drawn), the inhibition is -2.22%.
Take `Cc1cc([N+](=O)[O-])nn1CCCC(=O)Nc1cccnc1Cl`: the inhibition is -5.84%.
The figure for `O=C(NCCCn1ccnc1)C(=O)NCC1OCCN1S(=O)(=O)c1cc(F)ccc1F` (stereo not drawn) is -2.12%; for `COc1ccc(NS(=O)(=O)c2cc(NC(=O)CC(=O)c3ccc([N+](=O)[O-])cc3)ccc2C)cc1` it is 28.9% (active).
For the compound `CC(C)OCC(O)CN1CCN(C(c2ccccc2)c2ccccc2)CC1` (stereo not drawn), the inhibition is 2.7%.
Regarding `Cc1ccc(-c2cc(C(=O)NCC3CCCO3)c3ccccc3n2)o1` (stereo not drawn), the inhibition was -0.54%.
For `O=C(O)CCS(=O)(=O)c1ccc(-c2ccccc2)cc1`, the inhibition is -1.5%.
As for `COc1cc(OC)cc(-c2nc(=S)n3ccsc3n2)c1`, the inhibition is 0.8%.
Regarding `CC(C)(C)C1CCC(C(=O)Nc2cccnc2)CC1` (stereo not drawn), the inhibition is -3.33%.
With `CCOc1ccccc1N(CC(=O)NC1CCCCC1)C(=O)CCCC(=O)Nc1ccccn1`, the inhibition was -3.56%.
The figure for `CCN(CC)C(=O)N1CCN(C(=O)c2ccc(C)cn2)CC1` is 18.9% (active); for `CCNC(=S)NNC(=O)C1CCN(Cc2ccccc2)CC1` it is -3.59%; for `CC(C)(C)C1CCC(OC(=O)CCC(=O)Nc2ccccc2)CC1` (stereo not drawn) it is -0.76%.
With `CC(C)C(=O)Nc1ccc(C(=O)NNC(=O)c2cccs2)cc1` the figure was 3.67%; with `CCn1c(CNC(=O)c2ccccc2)nnc1SCC(=O)N1CCN(c2ccccc2)CC1`, -8.71%; with `Cc1ccnc(Nc2nc3ccccc3s2)n1`, -1.41%.
On to `CC(C)n1c(=S)[nH]c2cc(C(F)(F)F)ccc21`, for which the inhibition was -5.5%.
As for `CCS(=O)(=O)c1ccc(O)c(NC(=O)COc2ccc(Cl)cc2)c1`, the inhibition was -5.54%.
With `O=C(CSc1nc2ccccc2s1)Nc1ccc(C(=O)O)cc1` the figure was -5.16%; with `CCOC(=O)CCCNC(=O)COC(=O)/C=C/c1ccc2c(c1)OCO2`, 6.07%; with `Oc1ccc(N=Cc2c(O)ccc3ccccc23)cc1`, 5.11%.
In the case of `Cc1ccnc(N2C(=O)c3ccccc3C2Nc2ccc3c(c2)OCCO3)c1` (stereo not drawn), the inhibition was 5.23%.
Turning to `Cc1ccc(S(=O)(=O)N(C)C)cc1NC(=O)c1n[nH]c(=O)c2ccccc12`, the inhibition is 1.59%.
For `CCOC(=O)c1sc(=NC(=O)/C=C/c2cccs2)n(C)c1C`, the inhibition is -10.7%.
The figure for `Cc1cc(NC(=O)CSc2nccn2-c2ccc([N+](=O)[O-])cc2)no1` is -5.53%; for `COc1ccc(CCNC(=O)C(=O)Nc2ccc3nc4n(c(=O)c3c2)CCCCC4)cc1OC` it is 6.2%; for `Cc1ccnc(SCC(N)=O)n1` it is -18.6%.
Regarding `CCN1C(=O)/C(=C\N2CCOCC2)SC1=S`, the inhibition was -5.07%.
The figure for `COc1cc2c3c(c1)/C(=C1/SC(=S)NC1=O)C(=O)N3C(C)(C)C=C2C` is -0.69%; for `O=[N+]([O-])c1ccc(N2CCN(c3ccc(O)cc3)CC2)c(Cl)c1` it is -8.4%.
Turning to `CC[n+]1c(C)n(-c2ccccc2)c2ccc(NC(C)=O)cc21`, the inhibition is -7.36%.
For the compound `Cc1ccc(Sc2ccncc2S(N)(=O)=O)cc1`, the inhibition was -3.25%.
Regarding `CCN(C(=O)Cc1nc(N)n[nH]1)C1(C(=O)Nc2ccccc2)CCCCC1`, the inhibition is 4.99%.
On to `O=C(NCC1CCN(Cc2ccccc2Cl)CC1)Nc1cccc(Cl)c1`, for which the inhibition is -3.66%.
The figure for `CCOc1ccc(N2C(=O)CN(c3cccc4ccccc34)C2=S)cc1` is -4%; for `COc1ccc(-c2noc(CN(C)S(=O)(=O)c3ccc(C)cc3)n2)cc1` it is -9.12%; for `Nn1c(Cc2cccc3ccccc23)nnc1SCC(=O)N1CC(=O)Nc2ccccc21` it is 15.1% (active).
`COc1ccc(CCC(=O)OCC(=O)Nc2ccc(C)c(S(=O)(=O)N(C)C)c2)cc1`: the inhibition was -1.71%.
For `Oc1ccc(N=Cc2sc3ccccc3c2Cl)cc1`, the inhibition is 15.9% (active).
In the case of `Cc1nc(SCC(=O)N2CC(=O)Nc3ccccc32)c2c(C)c(C)sc2n1`, the inhibition is -7.82%.
For `Cc1ccc(-c2cc(C(F)(F)F)n3nc(C(=O)N4CCCC4)cc3n2)cc1`, the inhibition is -1.99%.
With `CC(OC(=O)c1ccc(NS(=O)(=O)c2ccc3[nH]c(=O)[nH]c3c2)cc1)C(=O)Nc1cccc(Cl)c1Cl` (stereo not drawn) the figure was -24.3%.
With `C#CCOCCOCCOCCNc1nc(N2CCN(C(=O)[C@H](C(C)C)n3cc(CCO)nn3)CC2)nc(N2CCN(C(=O)[C@H](C(C)C)n3cc(CCO)nn3)CC2)n1` the figure was -3.79%; with `Cc1ccc(-c2nc(C)sc2CC(=O)O)cc1`, -5.14%; with `COC(=O)CC(=O)N1CCN(c2ccc(Cl)c(Cl)c2)CC1`, 0.17%.
Take `Cc1ccc(OCC(=O)N2CCN(C(=O)c3cccnc3)CC2)cc1`: the inhibition was -7.21%.
Regarding `COCCOC(=O)C1=C(C)Nc2nc(C)nn2C1c1ccccc1` (stereo not drawn), the inhibition is 0.85%.
